The source made the active and inactive calls. No cut-off for these calls is given here.
How the values were obtained:
[1] = tested on: dengue virus type 2; experiment: Antiviral activity against Dengue virus 2 infected in human BE(2)-C cells assessed as reduction in NS3 protein expression at 3.125 to 6.25 uM treated during 0 to 3 hrs post infection by Western blot analysis; format: functional, organism-based
Method in brief: (§1)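 Time-of-addition design: BE(2)C cells were infected with DENV-2 or ZIKV at MOI 1. Compound at 3.125 or 6.25 μM was present either during adsorption (0–3 hpi) or afterward (3–24 hpi). Viral protein was immunoblotted against actin, with the ratio as % of the solvent control.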

[2] = tested on: dengue virus type 2; experiment: Antiviral activity against DENV-2 NGC-N infected in Stat1-/- mouse assessed as effect on overall mouse survival at 2 to 8 mg/kg/day, po dosed immediately following viral infection followed by daily dosing for 6 days; format: functional, organism-based
[3] = tested on: dengue virus type 2; experiment: Antiviral activity against DENV-2 NGC-N infected in Stat1-/- mouse assessed as time delay in mouse mortality at 2 mg/kg/day, po dosed immediately following viral infection followed by daily dosing for 6 days (reference value: 9 days); format: functional
[4] = tested on: Zika virus; experiment: Antiviral activity against Zika virus infected in human BE(2)-C cells assessed as NS3 protein expression at 6.25 uM treated during 3 to 24 hrs post infection by Western blot analysis (reference value: 100%); format: functional; method in brief: as §1
[5] = tested on: Zika virus; experiment: Antiviral activity against Zika virus infected in human BE(2)-C cells assessed as NS3 protein expression at 6.25 uM treated during 0 to 3 hrs post infection by Western blot analysis (reference value: 100%); format: functional; method in brief: as §1
[6] = tested on: dengue virus type 2; experiment: Antiviral activity against eGFP-fused Dengue virus 2 infected in human BE(2)-C cells assessed as viral infection level by measuring intensity of eGFP emission from infected cells at 3.13 uM incubated for 24 hrs relative to control; format: functional
Method in brief: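 BE(2)C cells, in RPMI 1640 with 10% FBS, were infected with DENV-2-eGFP reporter virus (MOI 1) for 24 h with or without compound, using DMSO as solvent control. Cells were fixed in 4% paraformaldehyde and stained with Hoechst, then imaged by high-content analysis. eGFP intensity per cell number is given as % of solvent control. Values are means of 3 experiments.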

[7] = tested on: BE(2)-C; experiment: Cytotoxicity against human BE(2)-C cells assessed as reduction in cell viability up to 12.5 uM incubated overnight by LDH assay relative to control; format: cell-based
Method in brief: (§2)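 BE(2)C cells (RPMI 1640, 10% FBS) exposed overnight to compound at concentrations up to 12.5 μM; XTT (proliferation) or LDH release (cytotoxicity) read by absorbance at 490 nm. Values normalized to solvent control (%), mean ± SD of 3 independent experiments.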

[8] = tested on: BE(2)-C; experiment: Cytotoxicity against human BE(2)-C cells assessed as reduction in cell proliferation up to 12.5 uM incubated overnight by XTT assay relative to control; format: cell-based; method in brief: as §2
[9] = tested on: dengue virus type 2; experiment: Antiviral activity against Dengue virus 2 infected in human BE(2)-C cells assessed as NS3 protein expression at 0.78 uM incubated for 48 hrs by Western blot analysis (reference value: 100%); format: functional
Method in brief: (§3)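 BE(2)C neuroblastoma cells in RPMI 1640 with 10% FBS were infected with DENV-2 PL046 at MOI 0.1 for 48 h, without or with compound at increasing concentrations. NS3 was immunoblotted with actin as loading control. The NS3:actin densitometry ratio was expressed as % of the DMSO control. Mean ± SD of 3 independent experiments.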

[10] = tested on: dengue virus type 2; experiment: Antiviral activity against Dengue virus 2 infected in human BE(2)-C cells assessed as NS3 protein expression at 3.125 uM incubated for 48 hrs by Western blot analysis (reference value: 100%); format: functional; method in brief: as §3
[11] = tested on: dengue virus type 2; experiment: Antiviral activity against Dengue virus 2 infected in human BE(2)-C cells assessed as NS3 protein expression at 12.5 uM incubated for 48 hrs by Western blot analysis (reference value: 100%); format: functional; method in brief: as §3
[12] = tested on: Zika virus; experiment: Antiviral activity against Zika virus infected in human BE(2)-C cells assessed as NS3 protein expression at 0.39 uM incubated for 48 hrs by Western blot analysis (reference value: 100%); format: functional
Method in brief: (§4)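 BE(2)C cells were infected with ZIKV PRVABC59 at MOI 0.1 for 48 h, with or without compound at increasing concentrations. Viral protein was immunoblotted with actin as loading control. The band-density ratio was given as % of the solvent control. Mean ± SD, 3 independent experiments.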

[13] = tested on: Zika virus; experiment: Antiviral activity against Zika virus infected in human BE(2)-C cells assessed as NS3 protein expression at 0.78 uM incubated for 48 hrs by Western blot analysis (reference value: 100%); format: functional; method in brief: as §4
[14] = tested on: Zika virus; experiment: Antiviral activity against Zika virus infected in human BE(2)-C cells assessed as NS3 protein expression at 1.56 uM incubated for 48 hrs by Western blot analysis (reference value: 100%); format: functional; method in brief: as §4
[15] = tested on: Zika virus; experiment: Antiviral activity against Zika virus infected in human BE(2)-C cells assessed as reduction in viral entry at 3.125 to 6.25 uM incubated for 90 mins by plaque-forming assay; format: functional, organism-based
Method in brief: (§5)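 Virus entry: BE(2)C cells were incubated with DENV-2 or ZIKV for 90 min at 4 °C and washed cold. Cells were then treated with 3.125 or 6.25 μM compound at 37 °C for 1 h. Non-internalized virus was inactivated with 0.1 M glycine, pH 3, for 5 min. Cells were lysed by needle passage, and internalized virus was titrated by plaque assay. Mean ± SD, n = 3.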

[16] = tested on: dengue virus type 2; experiment: Antiviral activity against Dengue virus 2 infected in human BE(2)-C cells assessed as reduction in viral entry at 3.125 to 6.25 uM incubated for 90 mins by plaque-forming assay relative to control; format: functional; set-up: scale not given: the % may be the effect or the level left; method in brief: as §5
[17] = tested on: Zika virus; experiment: Antiviral activity against Zika virus infected in human BE(2)-C cells assessed as suppression of viral-induced CaMKIIalpha activation at 3.125 uM incubated for 4 hrs by confocal microscopy; format: functional, organism-based
[18] = tested on: Zika virus; experiment: Antiviral activity against Zika virus infected in Stat1-/- mouse assessed as improvement in overall mouse survival at 4 to 8 mg/kg, po dosed 8 hrs after infection and ending at day 6 after infection (8 hrs delay) relative to control; format: functional, organism-based
Method in brief: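 Stat1-/- mice, 6 weeks old, infected sc in the footpad with 5x10⁴ PFU of ZIKV PRVABC59. Oral dosing at 4 or 8 mg/kg/day, or PBS, started 8 h post-infection and ran daily up to day 6; n = 5. Survival was monitored for 12 d, with T50 by log-rank test.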

[19] = tested on: dengue virus type 2; experiment: Antiviral activity against DENV-2 NGC-N infected in Stat1-/- mouse assessed as improvement in mouse survival by measuring median survival time at 4 to 8 mg/kg, po dosed 8 hrs after infection and ending at day 6 after infection (8 hrs delay) (reference value: 8 days); format: functional
[20] = tested on: dengue virus type 2; experiment: Antiviral activity against fluorescently labeled Dengue virus 2 infected in human BE(2)-C cells at 3.125 uM by confocal microscopy; format: functional, organism-based
Method in brief: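 DENV-2 or ZIKV was concentrated and labeled with atto-647N dye. BE(2)C cells were pretreated with solvent or 3.125 µM, then incubated at 37 °C with labeled DENV-2 for 30 min or ZIKV for 60 min. Cells were fixed in 4% paraformaldehyde, membranes stained with WGA-488, and intracellular virus signal imaged by confocal microscopy.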

[21] = tested on: Zika virus; experiment: Antiviral activity against Zika virus infected in human BE(2)-C cells transfected with shLacZ assessed as NS3 protein expression at 3.125 uM incubated for 48 hrs by Western blot analysis (reference value: 100%); format: functional

COc1ccc(S(=O)(=O)N(CCCC(=O)C2CCCCCC2)c2ccccc2)cc1
Activity [1]: Dose-dependent effect | Activity [2]: inactive | Time [3]: 15 days | Activity [4]: 79.5% | Activity [5]: 20.1% | Activity [6]: 9.6% | Activity [7]: Non-Toxic | Activity [8]: Non-Toxic | Activity [9]: 85.4% | Activity [10]: 54.5% | Activity [11]: 5.1% | Activity [12]: 97.7% | Activity [13]: 89.6% | Activity [14]: 62.2% | Activity [15]: Dose-dependent effect | Activity [16]: <=70% | Activity [17]: Active | Activity [18]: inactive | MST [19]: 10 days | Activity [20]: Active | Activity [21]: 102%

Reference: ChEMBL document CHEMBL4376891, “Benzenesulfonamide Derivatives as Calcium/Calmodulin-Dependent Protein Kinase Inhibitors and Antiviral Agents against Dengue and Zika Virus Infections” (J Med Chem, 2020)
